Results reported in ChEMBL document CHEMBL1123037, “Anticonvulsant activity of some 4-aminobenzanilides” (J Med Chem, 1985).

Tests used:
Mus musculus [1] = species: Mus musculus; assay: Effective dose evaluated against maximal electric seizures (MES) or convulsions in mice; activity value ranges from 38.02-50.30; assay type: functional
Mus musculus [2] = assay: Toxicity tested by rotarod test for neurologic deficit at interval of 30 min when 100 mg/kg was administered intraperitoneally; shows activity; assay type: organism-based; set-up: dose 100 mg/kg, route intraperitoneal; details: in vivo, ip, 0.5 h
Method in brief: (§1)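 Male Carworth Farms number-one mice dosed ip with compound in 30% polyethylene glycol 400. Each mouse was placed on a 1-in.-diameter knurled plastic rod rotating at 6 rpm. Neurologic toxicity was scored as failure to stay on the rod for 1 min. Screening doses were 30, 100, 300 and sometimes 600 mg/kg, tested at 30 min and 4 h. TD50 was read by the graphical method.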

Mus musculus [3] = assay: Toxicity tested by rotarod test for neurologic deficit at interval of 4 hr when 600 mg/kg was administered intraperitoneally; shows activity; assay type: organism-based; set-up: dose 600 mg/kg, route intraperitoneal; details: in vivo, ip; method in brief: as §1
[4] = Toxic dose was determined by the rotarod test in mice; activity value ranges from 156.61-251.07; assay type: toxicity, organism-based; details: mouse, in vivo
[5] = Protective index as the ratio of TD50 value against MES to that of ED50 value against MES.; assay type: ADME; details: read-out: PI
Method in brief: (§2)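 Protective index = rotorod TD50 divided by ED50 (MES or scMet), both from ip dosing in male Carworth Farms number-one mice, medians obtained graphically.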

[6] = Protective index as the ratio of TD50 value against scMET to that of ED50 value against scMET.; assay type: ADME; details: read-out: PI; method in brief: as §2
Mus musculus [7] = assay: Effective dose was evaluated for its anticonvulsant activity against subcutaneous induced metrazole convulsions in mice; activity value ranges from 122.64-177.02; assay type: functional; details: sc
Mus musculus [8] = species: Mus musculus; assay: Effective dose evaluated against maximal electric seizures (MES) or convulsions in mice; activity value ranges from 246.97-337.89; assay type: functional
Mus musculus [9] = species: Mus musculus; assay: Effective dose evaluated against maximal electric seizures (MES) or convulsions in mice; activity value ranges from 12.50-31.75; assay type: functional
Mus musculus [10] = assay: Toxicity tested by rotarod test for neurologic deficit at interval of 4 hr when administered intraperitoneally; LD50 < 600 mg/kg; assay type: organism-based; set-up: dose 600 mg/kg, route intraperitoneal; details: in vivo, ip
[11] = Toxic dose was determined by the rotarod test in mice; activity value ranges from 88.85-119.90; assay type: toxicity, organism-based; details: mouse, in vivo
Mus musculus [12] = assay: Effective dose was evaluated for its anticonvulsant activity against subcutaneous induced metrazole convulsions in mice; activity value ranges from 38.83-46.00; assay type: functional; details: sc
[13] = Toxic dose was determined by the rotarod test in mice activity value ranges from 153.02-189.96; assay type: toxicity, organism-based; details: mouse, in vivo
Mus musculus [14] = species: Mus musculus; assay: Effective dose evaluated against maximal electric seizures (MES) or convulsions in mice; activity value ranges from 14.70-19.13; assay type: functional
[15] = Toxic dose was determined by the rotarod test in mice; activity value ranges from 40.62-57.10; assay type: toxicity, organism-based; details: mouse, in vivo
Mus musculus [16] = assay: Toxicity tested by rotarod test for neurologic deficit at interval of 30 min when 30 mg/kg was administered intraperitoneally; shows activity; assay type: organism-based; set-up: dose 30 mg/kg, route intraperitoneal; details: in vivo, ip, 0.5 h; method in brief: as §1
Mus musculus [17] = assay: Toxicity tested by rotarod test for neurologic deficit at interval of 4 hr when 100 mg/kg was administered intraperitoneally; shows activity; assay type: organism-based; set-up: dose 100 mg/kg, route intraperitoneal; details: in vivo, ip; method in brief: as §1
Mus musculus [18] = species: Mus musculus; assay: Effective dose evaluated against maximal electric seizures (MES) or convulsions in mice;activity value ranges from 66.58-109.74; assay type: functional
Mus musculus [19] = assay: Toxicity tested by rotarod test for neurologic deficit at interval of 30 min when 600 mg/kg was administered intraperitoneally; no activity; assay type: organism-based; set-up: dose 600 mg/kg, route intraperitoneal; details: in vivo, ip, 0.5 h; method in brief: as §1
[20] = Toxic dose was determined by the rotarod test in mice; assay type: toxicity, organism-based; details: mouse, in vivo
Mus musculus [21] = assay: Toxicity tested by rotarod test for neurologic deficit at interval of 4 hr when 600 mg/kg was administered intraperitoneally; no activity; assay type: organism-based; set-up: dose 600 mg/kg, route intraperitoneal; details: in vivo, ip; method in brief: as §1
Mus musculus [22] = species: Mus musculus; assay: Effective dose evaluated against maximal electric seizures (MES) or convulsions in mice; activity value ranges from 39.77-53.41; assay type: functional
Mus musculus [23] = assay: Toxicity tested by rotarod test for neurologic deficit at interval of 30 min when 300 mg/kg was administered intraperitoneally; shows activity; assay type: organism-based; set-up: dose 300 mg/kg, route intraperitoneal; details: in vivo, ip, 0.5 h; method in brief: as §1
[24] = Toxic dose was determined by the rotarod test in mice; activity value ranges from 130.89-161.13; assay type: toxicity, organism-based; details: mouse, in vivo
Mus musculus [25] = species: Mus musculus; assay: Effective dose evaluated against maximal electric seizures (MES) or convulsions in mice; activity value ranges from 56.16-105.53; assay type: functional
Mus musculus [26] = assay: Toxicity tested by rotarod test for neurologic deficit at interval of 30 min when 600 mg/kg was administered intraperitoneally; shows activity; assay type: organism-based; set-up: dose 600 mg/kg, route intraperitoneal; details: in vivo, ip, 0.5 h; method in brief: as §1
[27] = Toxic dose was determined by the rotarod test in mice; activity value ranges from 556.77-815.69; assay type: toxicity, organism-based; details: mouse, in vivo
Mus musculus [28] = assay: Anticonvulsant activity of 300 mg/kg after 30 min. of intraperitoneal administration in mice against maximum electroshock seizures (MES); compound shows activity; assay type: functional, organism-based; set-up: dose 300 mg/kg
Mus musculus [29] = assay: Anticonvulsant activity of 600 mg/kg of compound against subcutaneous induced metrazole convulsions at interval of 30 min administered intraperitoneally in mice; compound shows activity; assay type: functional, organism-based; set-up: dose 600 mg/kg
Mus musculus [30] = assay: Anticonvulsant activity of 600 mg/kg after 4 hr of intraperitoneal administration in mice against maximum electroshock seizures (MES); compound shows activity; assay type: functional, organism-based; set-up: dose 600 mg/kg
Mus musculus [31] = assay: Anticonvulsant activity of 600 mg/kg of compound against subcutaneous induced metrazole convulsions at interval of 4 hr administered intraperitoneally in mice; compound does not show activity; assay type: functional, organism-based; set-up: dose 600 mg/kg
Mus musculus [32] = species: Mus musculus; assay: Effective dose evaluated against maximal electric seizures (MES) or convulsions in mice; activity value ranges from 2.18-3.07; assay type: functional
[33] = Toxic dose was determined by the rotarod test in mice; activity value ranges from 98.01-127.65; assay type: toxicity, organism-based; details: mouse, in vivo
Mus musculus [34] = assay: Toxicity tested by rotarod test for neurologic deficit at interval of 4 hr when 300 mg/kg was administered intraperitoneally; shows activity; assay type: organism-based; set-up: dose 300 mg/kg, route intraperitoneal; details: in vivo, ip; method in brief: as §1

In the case of Cc1ccc(NC(=O)c2ccc(N)cc2)cc1C, the ED50 (Mus musculus [1]) is reported as 42.3 mg/kg, the Toxicity (Mus musculus [2]) is reported as “Activity” and the Toxicity (Mus musculus [3]) is reported as “Activity”. For the same molecule, the TD50 [4] was 194 mg/kg, the selectivity ratio [5] was 4.59 and the selectivity ratio [6] was 2.4.
Molecule CCCC(CCC)C(=O)O [VALPROIC ACID] has an ED50 (Mus musculus [7]) of 149 mg/kg and an ED50 (Mus musculus [8]) of 272 mg/kg.
In the case of Cc1cccc(NC(=O)c2ccc(N)cc2)c1C, the ED50 (Mus musculus [9]) is reported as 25.2 mg/kg, the Toxicity (Mus musculus [10]) is reported as “LD50 < 600 mg/kg” and the Toxicity (Mus musculus [2]) is reported as “LD50 < 600 mg/kg”. It also gave a TD50 [11] of 104 mg/kg and a selectivity ratio [5] of 4.11.
For CC(NC(=O)c1ccc(N)cc1)c1ccccc1 (centres undefined), the ED50 (Mus musculus [12]) was 41.8 mg/kg, the TD50 [13] was 171 mg/kg and the selectivity ratio [5] was 9.5. It also gave a selectivity ratio [6] of 4.1.
With CCc1cccc(C(C)C)c1NC(=O)c1ccc(N)cc1 the ED50 (Mus musculus [14]) was 16.7 mg/kg, the TD50 [15] was 49.1 mg/kg and the Toxicity (Mus musculus [16]) was “Activity”. The Toxicity (Mus musculus [17]) was “Activity” and the selectivity ratio [5] was 2.95.
In the case of Cc1cccc(C(C)C)c1NC(=O)c1ccc(N)cc1, the ED50 (Mus musculus [18]) is reported as 86.1 mg/kg, the Toxicity (Mus musculus [19]) is reported as “No activity” and the TD50 [20] is reported as > 1500 mg/kg. The selectivity ratio [5] was > 17.4.
In the case of Cc1ccc(NC(=O)c2ccc(N)cc2)cc1, the Toxicity (Mus musculus [2]) is reported as “Activity” and the Toxicity (Mus musculus [3]) is reported as “Activity”.
For Cc1ccc(C)c(NC(=O)c2ccc(N)cc2)c1, the Toxicity (Mus musculus [19]) was “No activity” and the Toxicity (Mus musculus [21]) was “No activity”.
For Cc1cccc(NC(=O)c2ccc(N)cc2)c1, the ED50 (Mus musculus [22]) was 47 mg/kg, the Toxicity (Mus musculus [23]) was “Activity” and the Toxicity (Mus musculus [3]) was “Activity”. For the same molecule, the TD50 [24] was 143 mg/kg, the selectivity ratio [5] was 3.03 and the selectivity ratio [6] was 1.62.
With CC(C)c1ccccc1NC(=O)c1ccc(N)cc1 the ED50 (Mus musculus [25]) was 81.5 mg/kg, the Toxicity (Mus musculus [26]) was “No activity” and the Toxicity (Mus musculus [21]) was “No activity”. For the same molecule, the TD50 [27] was 709 mg/kg and the selectivity ratio [5] was 8.7.
For Cc1ccc(NC(=O)c2ccc(N)cc2)c(C)c1, the Activity (Mus musculus [28]) was “No activity”, the Activity (Mus musculus [29]) was “No activity” and the Activity (Mus musculus [30]) was “No activity”. For the same molecule, the Activity (Mus musculus [31]) was “No activity”, the Toxicity (Mus musculus [26]) was “No activity” and the Toxicity (Mus musculus [21]) was “No activity”.
For Cc1cccc(C)c1NC(=O)c1ccc(N)cc1 [AMELTOLIDE], the ED50 (Mus musculus [32]) was 2.6 mg/kg, the Toxicity (Mus musculus [16]) was “Activity” and the Toxicity (Mus musculus [17]) was “Activity”.
For Nc1ccc(C(=O)Nc2ccccc2)cc1, the TD50 [33] was 111 mg/kg, the Toxicity (Mus musculus [2]) was “Activity” and the Toxicity (Mus musculus [34]) was “Activity”. The selectivity ratio [5] was 2.2 and the selectivity ratio [6] was 1.88.
For Cc1cc(C)cc(NC(=O)c2ccc(N)cc2)c1, the Toxicity (Mus musculus [19]) was “No activity” and the Toxicity (Mus musculus [21]) was “No activity”.
With Cc1ccccc1NC(=O)c1ccc(N)cc1 the Toxicity (Mus musculus [16]) was “Activity” and the Toxicity (Mus musculus [23]) was “Activity”.
